Test results taken from ChEMBL document CHEMBL3751707, “Silicon Incorporated Morpholine Antifungals: Design, Synthesis, and Biological Evaluation” (ACS Med Chem Lett, 2015).
≈ marks a conversion by molar mass, not a printed value.

Columns and labels:
Cryptococcus neoformans [1] = assay: Antifungal activity against Cryptococcus neoformans ATCC 34664 after 24 to 36 hrs by broth microdilution method; type: functional, organism-based
Procedure, shortened: (§1)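 CLSI broth microdilution against yeasts (M27-A3) and filamentous fungi (M38-A2). Read-outs: IC50 (concentration giving 50% growth inhibition), MIC, and MFC (minimum fungicidal concentration), all in μg/mL. Assay done twice in triplicate.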

Nakaseomyces glabratus [2] = assay: Antifungal activity against Candida glabrata NCYC 388 after 72 hrs by broth microdilution method; type: functional; conditions: NCYC 388, 72 h; procedure, shortened: as §1
[3] = Toxicity in human RBC assessed as partial hemolysis at 256 ug/ml; type: cell-based; conditions: erythrocyte
Candida albicans [4] = assay: Antifungal activity against Candida albicans ATCC 10231 after 72 hrs by broth microdilution method; type: functional; conditions: ATCC 10231, 72 h; procedure, shortened: as §1
Candida albicans [5] = assay: Antifungal activity against Candida albicans ATCC 24433 after 24 to 36 hrs by broth microdilution method; type: functional, organism-based; procedure, shortened: as §1
[6] = Toxicity in human RBC assessed as hemolysis upto 128 ug/ml; type: cell-based; conditions: erythrocyte
Candida tropicalis [7] = assay: Antifungal activity against Candida tropicalis ATCC 750 after 24 to 36 hrs by broth microdilution method; type: functional, organism-based; procedure, shortened: as §1
Aspergillus niger [8] = assay: Antifungal activity against Aspergillus niger ATCC 10578 after 48 hrs by broth microdilution method; type: functional, organism-based; conditions: ATCC 10578, 48 h; procedure, shortened: as §1
Candida tropicalis [9] = assay: Antifungal activity against Candida tropicalis ATCC 750 after 72 hrs by broth microdilution method; type: functional; conditions: ATCC 750, 72 h; procedure, shortened: as §1
Aspergillus niger [10] = assay: Antifungal activity against Aspergillus niger ATCC 10578 after 72 hrs by broth microdilution method; type: functional; conditions: ATCC 10578, 72 h; procedure, shortened: as §1
Cryptococcus neoformans [11] = assay: Antifungal activity against Cryptococcus neoformans ATCC 34664 after 72 hrs by broth microdilution method; type: functional; conditions: ATCC 34664, 72 h; procedure, shortened: as §1
Nakaseomyces glabratus [12] = assay: Antifungal activity against Candida glabrata NCYC 388 after 24 to 36 hrs by broth microdilution method; type: functional, organism-based; procedure, shortened: as §1
Candida albicans [13] = assay: Antifungal activity against Candida albicans ATCC 24433 after 72 hrs by broth microdilution method; type: functional; conditions: ATCC 24433, 72 h; procedure, shortened: as §1
Candida albicans [14] = assay: Antifungal activity against Candida albicans ATCC 10231 after 24 to 36 hrs by broth microdilution method; type: functional, organism-based; procedure, shortened: as §1
Candida albicans [15] = assay: Effect on sterol profile of Candida albicans ATCC 24433 assessed as ergosterol level at 0.125 ug/ml for 24 hrs by spectrophotometry; type: functional; conditions: in the assay text read “ergostenol level” for “ergosterol level”
Procedure, shortened: (§2)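 C. albicans ATCC 24433 grown with subinhibitory (<MIC) compound concentrations. Cellular sterols extracted. Sterol content read spectrophotometrically by scan at 230–300 nm, and individual intermediates quantified by GC–MS. Values are average % of total sterols from two experiments, with standard error of the mean.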

Candida albicans [16] = assay: Effect on sterol profile of Candida albicans ATCC 24433 assessed as cholesta-8,24-dien-3-ol,4-methyl-(3a',4a') level at 0.25 ug/ml for 24 hrs by spectrophotometry (reference value: 7.19 +/- 0.65 %); type: functional; conditions: in the assay text read “by GC-MS” for “by spectrophotometry”; procedure, shortened: as §2
[17] = Toxicity in human RBC assessed as hemolysis at 512 ug/ml; type: cell-based, Erythrocyte; conditions: red blood cells, read-out: Activity
Candida albicans [18] = assay: Effect on sterol profile of Candida albicans ATCC 24433 assessed as squalene level at 0.25 ug/ml for 24 hrs by spectrophotometry (reference value: 7.17 +/- 0.35 %); type: functional; procedure, shortened: as §2
Candida albicans [19] = assay: Effect on sterol profile of Candida albicans ATCC 24433 assessed as cholesta-5,24-dien-3-ol level at 0.125 ug/ml for 24 hrs by spectrophotometry (reference value: 3.58 +/- 0.52 %); type: functional; procedure, shortened: as §2
Candida albicans [20] = assay: Effect on sterol profile of Candida albicans ATCC 24433 assessed as ignosterol level at 0.25 ug/ml for 24 hrs by spectrophotometry; type: functional; conditions: in the assay text read “by GC-MS” for “by spectrophotometry”; procedure, shortened: as §2
Candida albicans [21] = assay: Effect on sterol profile of Candida albicans ATCC 24433 assessed as ergosterol level at 0.125 ug/ml for 24 hrs by spectrophotometry (reference value: 73.34 +/- 2.53 %); type: functional; procedure, shortened: as §2
Candida albicans [22] = assay: Effect on sterol profile of Candida albicans ATCC 24433 assessed as lichesterol level at 0.125 ug/ml for 24 hrs by spectrophotometry; type: functional; procedure, shortened: as §2
Candida albicans [23] = assay: Effect on sterol profile of Candida albicans ATCC 24433 assessed as cholesta-8,24-dien-3-ol,4-methyl-(3a',4a') level at 0.125 ug/ml for 24 hrs by spectrophotometry (reference value: 7.19 +/- 0.65 %); type: functional; procedure, shortened: as §2
Candida albicans [24] = assay: Effect on sterol profile of Candida albicans ATCC 24433 assessed as cholesta-5,24-dien-3-ol level at 0.25 ug/ml for 24 hrs by spectrophotometry (reference value: 3.58 +/- 0.52 %); type: functional; conditions: in the assay text read “by GC-MS” for “by spectrophotometry”; procedure, shortened: as §2
Candida albicans [25] = assay: Effect on sterol profile of Candida albicans ATCC 24433 assessed as ergosterol level at 0.25 ug/ml for 24 hrs by spectrophotometry; type: functional; conditions: in the assay text read “ergostenol level” for “ergosterol level”; procedure, shortened: as §2
Candida albicans [26] = assay: Effect on sterol profile of Candida albicans ATCC 24433 assessed as squalene level at 0.125 ug/ml for 24 hrs by spectrophotometry (reference value: 7.17 +/- 0.35 %); type: functional; procedure, shortened: as §2
[27] = Metabolic stability in human liver microsomes after 30 mins by LC-MS/MS analysis; type: ADME; conditions: read-out: Stability
Procedure, shortened: (§3)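 Test compounds were incubated 30 min with liver microsomes (human or mouse, per line), and values are reported as % metabolic stability after 30 min.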

Candida albicans [28] = assay: Effect on sterol profile of Candida albicans ATCC 24433 assessed as ergosterol level at 0.25 ug/ml for 24 hrs by spectrophotometry (reference value: 73.34 +/- 2.53 %); type: functional; conditions: in the assay text read “by GC-MS” for “by spectrophotometry”; procedure, shortened: as §2
[29] = Metabolic stability in mouse liver microsomes after 30 mins by LC-MS/MS analysis; type: ADME; conditions: read-out: Stability; procedure, shortened: as §3
Candida albicans [30] = assay: Effect on sterol profile of Candida albicans ATCC 24433 assessed as ignosterol level at 0.125 ug/ml for 24 hrs by spectrophotometry; type: functional; procedure, shortened: as §2

Row | IC50 (Cryptococcus neoformans [1]) | MIC (Cryptococcus neoformans [1]) | IC50 (Candida albicans [5]) | MIC (Candida albicans [5]) | IC50 (Candida tropicalis [7]) | MIC (Candida tropicalis [7]) | IC50 (Aspergillus niger [8]) | MIC (Aspergillus niger [8]) | IC50 (Nakaseomyces glabratus [12]) | MIC (Nakaseomyces glabratus [12]) | IC50 (Candida albicans [14]) | MIC (Candida albicans [14]) | Structure (SMILES) | MFC (Nakaseomyces glabratus [2]) | MFC (Candida albicans [4]) | Activity [6] | MFC (Candida tropicalis [9]) | MFC (Aspergillus niger [10]) | MFC (Cryptococcus neoformans [11]) | MFC (Candida albicans [13]) | further results
1 | 6.9 mg/L (≈ 21.7 µM) | 16 mg/L (≈ 50.2 µM) | 5.13 mg/L (≈ 16.1 µM) | 8 mg/L (≈ 25.1 µM) | 1.5 mg/L (≈ 4.71 µM) | 64 mg/L (≈ 201 µM) | 4.5 mg/L (≈ 14.1 µM) | 8 mg/L (≈ 25.1 µM) | 5.92 mg/L (≈ 18.6 µM) | 8 mg/L (≈ 25.1 µM) | 1.59 mg/L (≈ 4.99 µM) | 2 mg/L (≈ 6.28 µM) | CC(CNC1CCN(C)CC1)Cc1ccc([Si](C)(C)C)cc1 (stereo not given) | 16 mg/L (≈ 50.2 µM) | 2 mg/L (≈ 6.28 µM) | Non-toxic | 256 mg/L (≈ 804 µM) | > 256 mg/L | 16 mg/L (≈ 50.2 µM) | 8 mg/L (≈ 25.1 µM) | Activity [3]: Toxic
2 | 0.079 mg/L (≈ 0.247 µM) | 0.125 mg/L (≈ 0.391 µM) | 0.043 mg/L (≈ 0.135 µM) | 0.125 mg/L (≈ 0.391 µM) | 0.164 mg/L (≈ 0.513 µM) | 0.5 mg/L (≈ 1.56 µM) | 0.5 mg/L (≈ 1.56 µM) | 2 mg/L (≈ 6.26 µM) | 0.017 mg/L (≈ 0.0532 µM) | 0.125 mg/L (≈ 0.391 µM) | 0.25 mg/L (≈ 0.782 µM) | 0.5 mg/L (≈ 1.56 µM) | CC(Cc1ccc([Si](C)(C)C)cc1)CN1C[C@@H](C)O[C@@H](C)C1 (stereo not given in full) | 2 mg/L (≈ 6.26 µM) | 1 mg/L (≈ 3.13 µM) | Non-toxic | 64 mg/L (≈ 200 µM) | 256 mg/L (≈ 801 µM) | 2 mg/L (≈ 6.26 µM) | 0.5 mg/L (≈ 1.56 µM) | Activity (Candida albicans [15]): 5.19%; Activity (Candida albicans [16]): 27.78%; hemolysis at 512 ug/ml [17]: 7%; Activity (Candida albicans [18]): 13.82%; Activity (Candida albicans [19]): 15.34%; Activity (Candida albicans [20]): 42.29%; Activity (Candida albicans [21]): 15.52%; Activity (Candida albicans [22]): 29.84%; Activity (Candida albicans [23]): 5.36%; Activity (Candida albicans [24]): 0.87%; Activity (Candida albicans [25]): 4.12%; Activity (Candida albicans [26]): 21.52%; remaining at 0.5 h [27]: 27.3%; Activity (Candida albicans [28]): 11.12%; remaining at 0.5 h [29]: 6.2%; Activity (Candida albicans [30]): 7.23%
